Laboratory results taken from ChEMBL document CHEMBL2169746, “Design, synthesis, and antitumor evaluation of 2,4,6-triaryl pyridines containing chlorophenyl and phenolic moiety” (Eur J Med Chem, 2012).

Assays:
[1] = biological target: T1, DNA topoisomerase 1 (Homo sapiens) (UniProt P11387); test: Inhibition of recombinant human DNA topoisomerase-1-mediated relaxation of supercoiled pBR322 at 100 uM after 30 mins using ethidium bromide staining by agarose gel electrophoresis
T1 sequence (whole entry): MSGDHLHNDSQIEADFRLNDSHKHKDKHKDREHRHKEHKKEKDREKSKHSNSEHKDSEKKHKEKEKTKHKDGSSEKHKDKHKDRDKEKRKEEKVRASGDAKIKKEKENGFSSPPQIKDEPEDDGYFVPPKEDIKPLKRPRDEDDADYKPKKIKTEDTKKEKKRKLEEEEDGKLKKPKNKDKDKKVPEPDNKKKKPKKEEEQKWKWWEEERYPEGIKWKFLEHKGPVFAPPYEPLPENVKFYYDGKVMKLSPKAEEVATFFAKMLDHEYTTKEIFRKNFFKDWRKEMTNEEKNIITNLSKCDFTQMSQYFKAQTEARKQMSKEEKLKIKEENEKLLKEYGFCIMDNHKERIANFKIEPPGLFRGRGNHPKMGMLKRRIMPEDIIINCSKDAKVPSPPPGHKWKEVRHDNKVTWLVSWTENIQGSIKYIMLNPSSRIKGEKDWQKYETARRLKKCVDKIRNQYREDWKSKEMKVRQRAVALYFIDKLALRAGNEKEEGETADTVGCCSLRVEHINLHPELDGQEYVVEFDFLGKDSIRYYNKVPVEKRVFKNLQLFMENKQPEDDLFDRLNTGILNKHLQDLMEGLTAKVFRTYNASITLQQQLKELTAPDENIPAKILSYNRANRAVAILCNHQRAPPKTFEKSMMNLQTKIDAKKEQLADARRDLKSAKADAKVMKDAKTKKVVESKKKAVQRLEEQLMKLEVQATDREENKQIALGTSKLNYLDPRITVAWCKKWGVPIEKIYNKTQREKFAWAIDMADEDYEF
How it was run: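 Compounds from 20 mM DMSO stocks. 100 ng pBR322 plasmid DNA with 1 unit recombinant human topo I, with or without compound, 37 °C for 30 min. Relaxation buffer was 10 mM Tris-HCl pH 7.9, 150 mM NaCl, 0.1% BSA, 1 mM spermidine. Relaxation of supercoiled DNA assessed by gel imaging.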

[2] = test system: DU-145; test: Cytotoxicity against human DU145 cells after 2 days by cell counting kit-8 analysis; format: functional, cell-based; conditions: DU-145, 48 h
How it was run: (§1)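 Cells grown per supplier's instructions, seeded at 2-4 × 10⁴ cells/well and incubated overnight in medium with 10% FBS at 37 °C, 5% CO₂. On day 2, after 4 h FBS starvation, medium was replaced with medium containing graded compound concentrations. Absorbance read at 450 nm. IC50 from a four-parameter logistic fit. Three independent experiments in triplicate, mean ± S.D.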

[3] = test system: HEK293; test: Cytotoxicity against human HEK293 cells after 2 days by cell counting kit-8 analysis; format: cell-based; conditions: HEK293, 48 h; how it was run: as §1
[4] = biological target: DNA topoisomerase 2-alpha (Homo sapiens) (UniProt P11388); test: Inhibition of human DNA topoisomerase-2alpha-mediated relaxation of supercoiled pBR322 at 20 uM after 30 mins using ethidium bromide staining by agarose gel electrophoresis
Sequence of DNA topoisomerase 2-alpha (Homo sapiens) (P11388 whole entry): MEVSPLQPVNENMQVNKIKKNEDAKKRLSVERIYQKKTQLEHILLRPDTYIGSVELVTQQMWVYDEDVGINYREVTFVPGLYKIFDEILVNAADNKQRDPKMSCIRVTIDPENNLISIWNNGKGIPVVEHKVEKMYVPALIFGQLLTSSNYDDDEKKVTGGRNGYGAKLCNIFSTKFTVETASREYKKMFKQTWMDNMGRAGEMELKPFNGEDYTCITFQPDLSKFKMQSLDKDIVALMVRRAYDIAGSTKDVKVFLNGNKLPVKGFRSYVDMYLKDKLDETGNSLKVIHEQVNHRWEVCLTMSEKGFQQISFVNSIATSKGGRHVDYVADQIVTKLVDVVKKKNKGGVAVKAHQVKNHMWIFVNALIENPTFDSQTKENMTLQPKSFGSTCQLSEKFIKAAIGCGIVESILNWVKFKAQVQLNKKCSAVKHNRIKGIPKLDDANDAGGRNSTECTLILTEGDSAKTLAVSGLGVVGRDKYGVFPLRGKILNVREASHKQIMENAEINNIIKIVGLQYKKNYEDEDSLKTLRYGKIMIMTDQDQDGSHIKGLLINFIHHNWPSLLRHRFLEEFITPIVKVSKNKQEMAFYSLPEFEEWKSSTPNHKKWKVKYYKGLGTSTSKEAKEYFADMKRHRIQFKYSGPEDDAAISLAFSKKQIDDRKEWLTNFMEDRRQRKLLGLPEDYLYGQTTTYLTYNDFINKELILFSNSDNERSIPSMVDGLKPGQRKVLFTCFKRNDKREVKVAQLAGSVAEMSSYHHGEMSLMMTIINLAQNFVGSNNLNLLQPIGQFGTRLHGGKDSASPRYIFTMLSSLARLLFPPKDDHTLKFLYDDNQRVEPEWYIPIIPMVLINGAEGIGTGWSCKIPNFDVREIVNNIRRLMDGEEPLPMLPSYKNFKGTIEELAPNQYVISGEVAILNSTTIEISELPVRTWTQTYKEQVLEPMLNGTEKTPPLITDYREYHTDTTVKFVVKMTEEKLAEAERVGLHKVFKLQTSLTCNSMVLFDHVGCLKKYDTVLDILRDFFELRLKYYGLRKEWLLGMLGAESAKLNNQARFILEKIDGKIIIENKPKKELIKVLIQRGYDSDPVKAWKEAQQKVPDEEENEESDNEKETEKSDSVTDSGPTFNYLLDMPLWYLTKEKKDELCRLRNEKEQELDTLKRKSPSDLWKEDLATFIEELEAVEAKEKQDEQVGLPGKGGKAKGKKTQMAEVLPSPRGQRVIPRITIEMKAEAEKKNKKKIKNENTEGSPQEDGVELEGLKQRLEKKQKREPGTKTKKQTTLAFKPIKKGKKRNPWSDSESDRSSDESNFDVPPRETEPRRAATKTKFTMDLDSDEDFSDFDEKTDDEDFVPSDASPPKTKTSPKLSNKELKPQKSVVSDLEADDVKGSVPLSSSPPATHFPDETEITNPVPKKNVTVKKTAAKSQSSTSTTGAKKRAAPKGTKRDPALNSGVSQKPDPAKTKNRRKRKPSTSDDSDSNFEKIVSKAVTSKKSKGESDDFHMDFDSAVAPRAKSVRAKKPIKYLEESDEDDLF
How it was run: (§2)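 200 ng supercoiled pBR322 with 1 unit human topo IIα, with or without compound. Buffer was 10 mM Tris-HCl pH 7.9, 50 mM NaCl, 5 mM MgCl₂, 1 mM EDTA, 1 mM ATP and bovine serum albumin. Incubated 30 min at 30 °C, stopped with EDTA. Products run on 1% agarose gel, 25 V, 4 h, TAE buffer. Compound stocks 20 mM in DMSO.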

[5] = test system: HCT-15; test: Cytotoxicity against human HCT15 cells after 2 days by cell counting kit-8 analysis; format: functional, cell-based; conditions: HCT-15, 48 h; how it was run: as §1
[6] = test system: T47D; test: Cytotoxicity against human T47D cells after 2 days by cell counting kit-8 analysis; format: functional, cell-based; conditions: 48 h; how it was run: as §1
[7] = biological target: DNA topoisomerase 2-alpha (Homo sapiens) (UniProt P11388); test: Inhibition of human DNA topoisomerase-2alpha-mediated relaxation of supercoiled pBR322 at 100 uM after 30 mins using ethidium bromide staining by agarose gel electrophoresis; how it was run: as §2

SMILES | inhibition [1] [%] | inhibition [4] [%] | inhibition [7] [%] | IC50 [2] [µM] | IC50 [3] [µM] | IC50 [5] [µM] | IC50 [6] [µM]
Oc1cccc(-c2cc(-c3cccs3)nc(-c3ccccc3Cl)c2)c1 | 2.7 | 10.7 | 78.9 | 1.7 | 2.6 | 2.79 | 3.99
Oc1cccc(-c2cc(-c3ccco3)nc(-c3ccccc3Cl)c2)c1 | 0 | 8.6 | 77.9 | 1.63 | 1.86 | 2.23 | 2.01
COc1cc([C@@H]2c3cc4c(cc3[C@@H](O[C@@H]3O[C@@H]5CO[C@@H](C)O[C@H]5[C@H](O)[C@H]3O)[C@H]3COC(=O)[C@H]23)OCO4)cc(OC)c1O [ETOPOSIDE] |  | 20 |  | 1.21 | 1.21 | 1.17 | 2.39
Oc1ccc(-c2cc(-c3ccco3)nc(-c3ccccc3Cl)c2)cc1 | 3.9 | 7.7 | 77.8 | 5.3 | 4.31 | 5.46 | 5.48
Oc1ccc(-c2cc(-c3ccc(Cl)cc3)nc(-c3ccco3)c2)cc1 | 15.8 | 36.2 | 84.1 | 7.28 | 5.72 | 7.02 | 6.26
Oc1ccc(-c2cc(-c3ccncc3)nc(-c3cccc(Cl)c3)c2)cc1 | 29.2 |  | 0 |  |  |  | 
Oc1ccc(-c2cc(-c3ccsc3)nc(-c3ccccc3Cl)c2)cc1 | 4.1 | 29.2 | 80.5 | 3.89 | 5.93 | 5.83 | 6.11
Oc1cccc(-c2cc(-c3ccsc3)nc(-c3ccccc3Cl)c2)c1 | 0 | 15.7 | 77.1 | 1.97 | 2.72 | 2.5 | 2.44
Oc1ccc(-c2cc(-c3ccccn3)nc(-c3ccccc3Cl)c2)cc1 | 5.2 |  | 21.1 |  |  |  | 
Oc1cccc(-c2cc(-c3cccc(Cl)c3)nc(-c3cccs3)c2)c1 | 7.6 | 39 | 80.4 | 2.65 | 3.15 | 2.61 | 3.41
Oc1ccc(-c2cc(-c3ccncc3)nc(-c3ccc(Cl)cc3)c2)cc1 | 5.9 |  | 2.4 |  |  |  | 
Oc1ccc(-c2cc(-c3cccs3)nc(-c3ccccc3Cl)c2)cc1 | 2.2 | 8.2 | 78.3 | 4.19 | 5.22 | 5.43 | 5.87
Oc1cccc(-c2cc(-c3ccsc3)nc(-c3cccc(Cl)c3)c2)c1 | 26.2 | 15.4 | 80.1 | 3.33 | 3.18 | 2.51 | 3.54
Oc1ccc(-c2cc(-c3cccc(Cl)c3)nc(-c3ccco3)c2)cc1 | 25.5 | 0 | 71.3 | 5.75 | 2.88 | 8.02 | 5.22
Oc1cccc(-c2cc(-c3cccc(Cl)c3)nc(-c3ccco3)c2)c1 | 5.5 | 4.8 | 70.1 | 2.02 | 2.53 | 2.46 | 3.57
Oc1ccc(-c2cc(-c3ccncc3)nc(-c3ccccc3Cl)c2)cc1 | 9.9 |  | 0 |  |  |  | 
CC[C@@]1(O)C(=O)OCc2c1cc1n(c2=O)Cc2cc3ccccc3nc2-1 [CAMPTOTHECIN] |  |  |  | 1.06 | 1.01 | 1.38 | 1.53
COc1cccc2c1C(=O)c1c(O)c3c(c(O)c1C2=O)C[C@@](O)(C(=O)CO)C[C@@H]3O[C@H]1C[C@H](N)[C@H](O)[C@H](C)O1 [DOXORUBICIN] |  |  |  | 1.1 | 1.34 | 1.03 | 1.05
Oc1cccc(-c2cc(-c3ccncc3)nc(-c3ccccc3Cl)c2)c1 | 0 |  | 0.7 |  |  |  | 
Oc1ccc(-c2cc(-c3ccc(Cl)cc3)nc(-c3cccnc3)c2)cc1 | 18.8 | 11.9 | 59.1 | 22.8 | 27.4 | 20.7 | 29.3
Oc1cccc(-c2cc(-c3cccnc3)nc(-c3ccccc3Cl)c2)c1 | 0 |  | 0 |  |  |  | 
Oc1ccc(-c2cc(-c3cccnc3)nc(-c3ccccc3Cl)c2)cc1 | 0.9 |  | 0 |  |  |  | 
Oc1cccc(-c2cc(-c3ccccn3)nc(-c3ccccc3Cl)c2)c1 | 0 |  | 19.1 |  |  |  | 

Second part, led by results:

inhibition [1] [%] | inhibition [4] [%] | inhibition [7] [%] | SMILES | IC50 [2] [µM] | IC50 [3] [µM] | IC50 [5] [µM] | IC50 [6] [µM]
0 | 0.5 | 76.8 | Oc1ccc(-c2cc(-c3ccccc3)nc(-c3cccc(Cl)c3)c2)cc1 | 5.36 | 2.82 | 6.1 | 4.79
2.8 | 10.6 | 40.4 | Oc1cccc(-c2cc(-c3ccc(Cl)cc3)nc(-c3cccnc3)c2)c1 | 26.8 | 39.5 | 16.8 | 18.1
3.2 | 23 | 83 | Oc1cccc(-c2cc(-c3ccccc3)nc(-c3ccccc3Cl)c2)c1 | 1.48 | 1.76 | 2.93 | 2.92
8 | 12.9 | 51.7 | Oc1cccc(-c2cc(-c3ccncc3)nc(-c3ccc(Cl)cc3)c2)c1 | 2.51 | 2.89 | 2.63 | 3.33
11.7 | 38.3 | 71.6 | Oc1cccc(-c2cc(-c3ccc(Cl)cc3)nc(-c3ccsc3)c2)c1 | 11.6 | 11.2 | 8.85 | 11.5
0 |  | 13.9 | Oc1cccc(-c2cc(-c3ccncc3)nc(-c3cccc(Cl)c3)c2)c1 |  |  |  | 
11.5 | 49.1 | 81.1 | Oc1cccc(-c2cc(-c3ccccc3)nc(-c3cccc(Cl)c3)c2)c1 | 2.75 | 3.12 | 2.55 | 3.7
27.6 |  | 0 | Oc1cccc(-c2cc(-c3cccnc3)nc(-c3cccc(Cl)c3)c2)c1 |  |  |  | 
15.1 | 54.2 | 75.5 | Oc1cccc(-c2cc(-c3ccc(Cl)cc3)nc(-c3cccs3)c2)c1 | 11.6 | 11.8 | 9.28 | 10.5
13.6 | 5.5 | 77.5 | Oc1ccc(-c2cc(-c3ccccc3)nc(-c3ccccc3Cl)c2)cc1 | 2.8 | 3.93 | 4.99 | 5.46
27.1 | 16.7 | 63.8 | Oc1cccc(-c2cc(-c3ccc(Cl)cc3)nc(-c3ccco3)c2)c1 | 11.4 | 8.19 | 10.2 | 10.5
7.1 | 53 | 76.3 | Oc1cccc(-c2cc(-c3ccccc3)nc(-c3ccc(Cl)cc3)c2)c1 | 11.2 | 11.6 | 8.11 | 11.3
0.4 |  | 2.4 | Oc1cccc(-c2cc(-c3cccc(Cl)c3)nc(-c3ccccn3)c2)c1 |  |  |  | 
